Source: ChEMBL document CHEMBL1135693, “Solid-phase synthesis of polyamine toxin analogues: potent and selective antagonists of Ca2+-permeable AMPA receptors” (J Med Chem, 2002)

Legend:
[1] = Ratio of Ki value at -40 mV to that of -80 mV was determined; type: functional
[2] = target: T1, Glutamate receptor 1 (Homo sapiens, UniProt P42261); assay: Inhibition of the (-40 mV) current elicited by 100 uM glutamate by simultaneous co-application in xenopus oocytes injected with GluR1 flop RNA.; type: cell-based, Oocyte
Outline: (§1)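 Two-electrode voltage clamp of stage V–VI Xenopus laevis oocytes (collagenase-isolated), injected with 5-30 ng GluR1 flop cRNA, recorded 3-14 days later in Ringer (pH 7.5; low-Ca2+ Ringer for high-current cells).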

[3] = Inhibition of the current elicited by 100 uM glutamate by simultaneous co-application of the antagonist in xenopus oocytes injected with a 1:1 mixture of GluR1 flop and GluR2 flop RNA; type: functional, cell-based, Xenopus laevis; conditions: oocyte
Outline: (§2)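 Xenopus laevis oocytes (stage V–VI) injected with 5-30 ng cRNA, either 1:1 GluR1 flop + GluR2 flop or GluR5(Q) flop. After 3-14 days, two-electrode voltage clamp recordings were made in Ringer pH 7.5 (low-Ca2+ Ringer if currents were high). […] Values are means of two independent measurements in triplicate.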

[4] = target: T1, Glutamate receptor 1; assay: Inhibition of the (-80 mV) current elicited by 100 uM glutamate by simultaneous co-application in xenopus oocytes injected with GluR1 flop RNA.; type: cell-based, Oocyte; outline: as §1
[5] = Inhibition of the current elicited by 100 uM glutamate by simultaneous co-application of the antagonist in xenopus oocytes injected with a 1:1 mixture of GluR1 flop and GluR2 flop RNA as well as GluR5(Q).; type: functional, cell-based, Xenopus laevis; conditions: oocyte; outline: as §2

T1 sequence (P42261 whole entry): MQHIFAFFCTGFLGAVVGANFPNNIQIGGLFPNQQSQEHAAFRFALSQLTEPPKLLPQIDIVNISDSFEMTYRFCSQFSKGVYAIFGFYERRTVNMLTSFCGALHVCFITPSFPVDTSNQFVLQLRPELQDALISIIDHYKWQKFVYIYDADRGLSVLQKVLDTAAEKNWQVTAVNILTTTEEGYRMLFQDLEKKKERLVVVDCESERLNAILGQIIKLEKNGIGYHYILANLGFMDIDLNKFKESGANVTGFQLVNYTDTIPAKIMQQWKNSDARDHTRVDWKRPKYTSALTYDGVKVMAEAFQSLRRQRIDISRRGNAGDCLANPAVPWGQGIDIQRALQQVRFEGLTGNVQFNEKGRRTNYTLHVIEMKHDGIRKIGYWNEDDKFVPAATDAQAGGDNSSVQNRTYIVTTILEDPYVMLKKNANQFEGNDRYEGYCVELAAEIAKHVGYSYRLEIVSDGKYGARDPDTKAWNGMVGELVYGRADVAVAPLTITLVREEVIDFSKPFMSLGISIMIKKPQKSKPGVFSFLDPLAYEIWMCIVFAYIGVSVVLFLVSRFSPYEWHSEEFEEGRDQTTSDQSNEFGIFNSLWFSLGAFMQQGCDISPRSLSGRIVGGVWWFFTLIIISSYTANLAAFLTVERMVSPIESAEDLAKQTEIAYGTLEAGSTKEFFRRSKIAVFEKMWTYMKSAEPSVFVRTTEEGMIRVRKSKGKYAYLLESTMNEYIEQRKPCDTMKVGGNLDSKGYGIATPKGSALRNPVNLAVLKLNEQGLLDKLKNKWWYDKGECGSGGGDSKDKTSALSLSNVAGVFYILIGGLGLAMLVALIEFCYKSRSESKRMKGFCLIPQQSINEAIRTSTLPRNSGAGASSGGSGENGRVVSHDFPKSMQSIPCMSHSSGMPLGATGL

Row | SMILES | Ratio [1] | Ki [2] [µM] | Ki [3] [µM] | Ki [4] [µM] | Ki [5] [µM]
1 | CCCC(=O)NC(Cc1ccc(O)cc1)C(=O)NCCCCCCCNCCCCN (configuration not stated) | 18 | 3 | 1.6 | 0.168 | 0.29
2 | CCCC(=O)NC(Cc1ccc(O)cc1)C(=O)NCCCCCCNCCCCCN (configuration not stated) | – | > 10 | 6.4 | 0.468 | 0.8
3 | NCCCNCCCCCCCCNC(=O)C(Cc1ccc(O)cc1)NC(=O)Cc1ccccc1 (configuration not stated) | 2.3 | 0.25 | – | 0.11 | –
4 | CCCC(=O)NC(Cc1ccc(O)cc1)C(=O)NCCCCCCCCNCCCN (configuration not stated) | – | 8 | > 10 | 0.065 | 0.25
5 | CC(C)(C)C(=O)NC(Cc1ccc(O)cc1)C(=O)NCCCCCCCCNCCCN (configuration not stated) | 1.6 | 0.14 | – | 0.09 | –
6 | CCCC(=O)NC(Cc1ccc(O)cc1)C(=O)NCCCCCNCCCCCCN (configuration not stated) | 86 | 0.287 | 5.2 | 0.0033 | 2.2
7 | CCCC(=O)NC(Cc1ccc(O)cc1)C(=O)NCCCNCCCCNCCCN (configuration not stated) | – | 170 | > 5 | 22 | 0.015
8 | CCCC(=O)NC(Cc1ccc(O)cc1)C(=O)NCCCCCCCCCNCCN (configuration not stated) | – | 6.2 | > 10 | 0.41 | 2.1
9 | NCCCNCCCCCCCCNC(=O)C(Cc1ccc(O)cc1)NC(=O)C1CCCCC1 (configuration not stated) | 3.1 | 0.24 | – | 0.078 | –
10 | CC(=O)NC(Cc1ccc(O)cc1)C(=O)NCCCCCCCCNCCCN (configuration not stated) | 1.4 | 0.3 | – | 0.22 | –
11 | CCCC(=O)NC(Cc1ccc(O)cc1)C(=O)NCCCCNCCCCCCCN (configuration not stated) | 3.6 | 0.135 | > 10 | 0.038 | 0.06
12 | NCCCNCCCCCCCCNC(=O)C(Cc1ccc(O)cc1)NC(=O)c1cccnc1 (configuration not stated) | 2.4 | 0.21 | – | 0.088 | –
13 | CCC(=O)NC(Cc1ccc(O)cc1)C(=O)NCCCCCCCCNCCCN (configuration not stated) | 2.8 | 0.28 | – | 0.1 | –
14 | NCCCNCCCCCCCCNC(=O)C(Cc1ccc(O)cc1)NC(=O)c1ccccc1 (configuration not stated) | 1.9 | 0.25 | – | 0.13 | –
15 | NCCCNCCCCCCCCNC(=O)C(Cc1ccc(O)cc1)NC(=O)c1ccncc1 (configuration not stated) | 5.1 | 0.33 | – | 0.064 | –
16 | NCCCNCCCCCCCCNC(=O)C(Cc1ccc(O)cc1)NC(=O)CCc1ccccc1 (configuration not stated) | 1 | 0.254 | – | 0.25 | –
17 | CCCCCC(=O)NC(Cc1ccc(O)cc1)C(=O)NCCCCCCCCNCCCN (configuration not stated) | 14.7 | 1 | – | 0.068 | –
18 | NCCCNCCCCCCCCNC(=O)C(Cc1ccc(O)cc1)NC(=O)/C=C/c1ccccc1 (configuration not stated) | 1.5 | 0.17 | – | 0.11 | –
19 | NCCCNCCCCCCCCNC(=O)C(Cc1ccc(O)cc1)NC(=O)c1ccccn1 (configuration not stated) | 1.3 | 0.17 | – | 0.13 | –
